Assay results: ChEMBL document CHEMBL1140227, “Histone deacetylase inhibitors through click chemistry” (J Med Chem, 2008)

Key:
Type in all cases: functional
SNB-75 = assay: Growth inhibition of human SNB75 cells at 10 uM relative to control; details: values are per cent of control
How it was run: (§1)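 Single-dose NCI human tumour cell line screen, run by the NIH. Percent inhibition of cell line growth was calculated by comparison with untreated samples.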

KM12 = assay: Growth inhibition of human KM12 cells at 10 uM relative to control; details: values are per cent of control
How it was run: (§2)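 Single-dose preliminary screen in the NCI human cancer cell line panel, run by the NIH. Percent inhibition of cell line growth was calculated by comparison with untreated samples.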

cells [1] = details: Homo sapiens, Cancer cell lines
cells [2] = details: Homo sapiens, Cancer cell lines; remark: listed apart in the source
UO-31 = assay: Growth inhibition of human UO31 cells at 10 uM relative to control; details: values are per cent of control; how it was run: as §1
Melanoma cell = assay: cells; details: Homo sapiens
EKVX = assay: Growth inhibition of human EKVX cells at 10 uM relative to control; details: values are per cent of control; how it was run: as §2
cells [3] = details: Homo sapiens, Cancer cell lines; remark: listed apart in the source
HCT-116 = assay: Growth inhibition of human HCT116 cells at 10 uM relative to control; details: values are per cent of control; how it was run: as §2
OVCAR-3 = assay: Growth inhibition of human OVCAR-3 cells at 10 uM relative to control; details: values are per cent of control; how it was run: as §2
NCI-H23 = assay: Growth inhibition of human NCI-H23 cells at 10 uM relative to control; details: values are per cent of control; how it was run: as §2
SF-295 = assay: Growth inhibition of human SF295 cells at 10 uM relative to control; details: values are per cent of control; how it was run: as §2
BT-549 = assay: Growth inhibition of human BT549 cells at 10 uM relative to control; details: values are per cent of control; how it was run: as §2
IGROV-1 = assay: Growth inhibition of human IGROV1 cells at 10 uM relative to control; details: values are per cent of control; how it was run: as §2
NCI-H522 = assay: Growth inhibition of human NCI-H522 cells at 10 uM relative to control; details: values are per cent of control; how it was run: as §2
PC-3 = assay: Growth inhibition of human PC3 cells at 10 uM relative to control; details: values are per cent of control; how it was run: as §2
COLO 205 = assay: Growth inhibition of human COLO205 cells at 10 uM relative to control; details: values are per cent of control; how it was run: as §2
LOX IMVI = assay: Growth inhibition of human LOXIMVI cells at 10 uM relative to control; details: values are per cent of control; how it was run: as §2
HT-29 = assay: Growth inhibition of human HT-29 cells at 10 uM relative to control; details: values are per cent of control; how it was run: as §2
SK-MEL-2 = assay: Growth inhibition of human SK-MEL-2 cells at 10 uM relative to control; details: values are per cent of control; how it was run: as §2
UACC-257 = assay: Growth inhibition of human UACC257 cells at 10 uM relative to control; details: values are per cent of control; how it was run: as §1
OVCAR-5 = assay: Growth inhibition of human OVCAR5 cells at 10 uM relative to control; details: values are per cent of control; how it was run: as §2
MDA-MB-468 = assay: Growth inhibition of human MDA-MB-468 cells at 10 uM relative to control; details: values are per cent of control; how it was run: as §2
SK-MEL-5 = assay: Growth inhibition of human SK-MEL-5 cells at 10 uM relative to control; details: values are per cent of control; how it was run: as §2
CCRF-CEM = assay: Growth inhibition of human CCRF-CEM cells at 10 uM relative to control; details: values are per cent of control; how it was run: as §2
Leukemia cell = assay: cells; details: Homo sapiens
HOP-62 = assay: Growth inhibition of human HOP62 cells at 10 uM relative to control; details: values are per cent of control; how it was run: as §2
OVCAR-4 = assay: Growth inhibition of human OVCAR4 cells at 10 uM relative to control; details: values are per cent of control; how it was run: as §2
SK-MEL-28 = assay: Growth inhibition of human SK-MEL-28 cells at 10 uM relative to control; details: values are per cent of control; how it was run: as §2
Malme-3M = assay: Growth inhibition of human MALME-3M cells at 10 uM relative to control; details: values are per cent of control; how it was run: as §2
T47D = assay: Growth inhibition of human T47D cells at 10 uM relative to control; details: values are per cent of control; how it was run: as §1
U-251 = assay: Growth inhibition of human U251 cells at 10 uM relative to control; details: values are per cent of control; how it was run: as §1
MDA-MB-231 = assay: Growth inhibition of human MDA-MB-231 cells at 10 uM relative to control; details: values are per cent of control; how it was run: as §2
HCC 2998 = assay: Growth inhibition of human HCC2998 cells at 10 uM relative to control; details: values are per cent of control; how it was run: as §2
NCI-H226 = assay: Growth inhibition of human NCI-H226 cells at 10 uM relative to control; details: values are per cent of control; how it was run: as §2
K562 = assay: Growth inhibition of human K562 cells at 10 uM relative to control; details: values are per cent of control; how it was run: as §2
TK-10 = assay: Growth inhibition of human TK10 cells at 10 uM relative to control; details: values are per cent of control; how it was run: as §1
M14 = assay: Growth inhibition of human M14 cells at 10 uM relative to control; details: values are per cent of control; how it was run: as §2
NCI/ADR-RES = assay: Growth inhibition of human NCI/ADR-RES cells at 10 uM relative to control; details: values are per cent of control; how it was run: as §2
NCI-H322M = assay: Growth inhibition of human NCI-H322M cells at 10 uM relative to control; details: values are per cent of control; how it was run: as §2
MCF7 = assay: Growth inhibition of human MCF7 cells at 10 uM relative to control; details: values are per cent of control; how it was run: as §2
SK-OV-3 = assay: Growth inhibition of human SKOV3 cells at 10 uM relative to control; details: values are per cent of control; how it was run: as §2
A549 = assay: Growth inhibition of human A549 cells at 10 uM relative to control; details: values are per cent of control; how it was run: as §2
MDA-MB-435 = assay: Growth inhibition of human MDA-MB-435 cells at 10 uM relative to control; details: values are per cent of control; how it was run: as §2
DU-145 = assay: Growth inhibition of human DU145 cells at 10 uM relative to control; details: values are per cent of control; how it was run: as §2
HL-60(TB) = assay: Growth inhibition of human HL-60(TB) cells at 10 uM relative to control; details: read-out: INH
How it was run: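 Single-dose cell line screen run by the NCI (NIH) in its human cancer cell line panel, which includes the leukemia line HL-60(TB). Percent growth inhibition was calculated by comparison with untreated samples.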

SN12C = assay: Growth inhibition of human SN12C cells at 10 uM relative to control; details: values are per cent of control; how it was run: as §2
cells [4] = details: Homo sapiens, Cancer cell lines; remark: listed apart in the source
SF-268 = assay: Growth inhibition of human SF268 cells at 10 uM relative to control; details: values are per cent of control; how it was run: as §2
OVCAR-8 = assay: Growth inhibition of human OVCAR8 cells at 10 uM relative to control; details: values are per cent of control; how it was run: as §2
SF-539 = assay: Growth inhibition of human SF539 cells at 10 uM relative to control; details: values are per cent of control; how it was run: as §2
CAKI-1 = assay: Growth inhibition of human Caki1 cells at 10 uM relative to control; details: values are per cent of control; how it was run: as §2
[5] = Growth inhibition of human Hs 578T cells at 10 uM relative to control; details: values are per cent of control; how it was run: as §2
HCT-15 = assay: Growth inhibition of human HCT15 cells at 10 uM relative to control; details: values are per cent of control; how it was run: as §2
cells [6] = details: Homo sapiens, Cancer cell lines; remark: listed apart in the source
SNB-19 = assay: Growth inhibition of human SNB19 cells at 10 uM relative to control; details: values are per cent of control; how it was run: as §2
786-0 = assay: Growth inhibition of human 786-0 cells at 10 uM relative to control; details: values are per cent of control; how it was run: as §2
NCI-H460 = assay: Growth inhibition of human NCI-H460 cells at 10 uM relative to control; details: values are per cent of control; how it was run: as §2
ACHN = assay: Growth inhibition of human ACHN cells at 10 uM relative to control; details: values are per cent of control; how it was run: as §2
[7] = Growth inhibition of human RPMI8266 cells at 10 uM relative to control; details: values are per cent of control; how it was run: as §2
UACC-62 = assay: Growth inhibition of human UACC62 cells at 10 uM relative to control; details: values are per cent of control; how it was run: as §1
MOLT-4 = assay: Growth inhibition of human MOLT4 cells at 10 uM relative to control; details: values are per cent of control; how it was run: as §2

`O=C(/C=C/c1cn(CC(=O)c2ccccc2)nn1)NO` showed a growth, % of control at 10 µM (SNB-75) of 53.9%, a growth, % of control at 10 µM (KM12) of 78% and a growth percent at 10 µM (cells [1]) of 65%. It also gave a growth percent at 10 µM (cells [2]) of 78%, a growth, % of control at 10 µM (UO-31) of 45.3% and an inhibition at 10 µM (Melanoma cell) of 60%. It also gave a growth, % of control at 10 µM (EKVX) of 54.6%, an inhibition at 10 µM (cells [3]) of 67% and a growth, % of control at 10 µM (HCT-116) of 30.7%. The growth, % of control at 10 µM (OVCAR-3) was 57.7%, the growth, % of control at 10 µM (NCI-H23) was 69.2% and the growth, % of control at 10 µM (SF-295) was 15.3%. It also gave a growth, % of control at 10 µM (BT-549) of 72.1%, a growth, % of control at 10 µM (IGROV-1) of 64.2% and a growth, % of control at 10 µM (NCI-H522) of 31.1%. It also gave a growth, % of control at 10 µM (PC-3) of 57.8%, a growth, % of control at 10 µM (COLO 205) of 105% and a growth, % of control at 10 µM (LOX IMVI) of 88.3%. For the same compound, the growth, % of control at 10 µM (HT-29) was 60%, the growth, % of control at 10 µM (SK-MEL-2) was 61.7% and the growth, % of control at 10 µM (UACC-257) was 43.9%. It also gave a growth, % of control at 10 µM (OVCAR-5) of 65%, a growth, % of control at 10 µM (MDA-MB-468) of 64.6% and a growth, % of control at 10 µM (SK-MEL-5) of 92.9%. The growth, % of control at 10 µM (CCRF-CEM) was 48.6%, the inhibition at 10 µM (Leukemia cell) was 104% and the growth, % of control at 10 µM (HOP-62) was 30.1%. It also gave a growth, % of control at 10 µM (OVCAR-4) of 77.8%, a growth, % of control at 10 µM (SK-MEL-28) of 82.2% and a growth, % of control at 10 µM (Malme-3M) of 6.42%. The growth, % of control at 10 µM (T47D) was 64.7%, the growth, % of control at 10 µM (U-251) was 76% and the growth, % of control at 10 µM (MDA-MB-231) was 96.9%. The growth, % of control at 10 µM (HCC 2998) was 71.1%, the growth, % of control at 10 µM (NCI-H226) was 89.4% and the growth, % of control at 10 µM (K562) was 72.3%. The growth, % of control at 10 µM (TK-10) was 46.7%, the growth, % of control at 10 µM (M14) was 49.5% and the growth, % of control at 10 µM (NCI/ADR-RES) was 14.8%. For the same compound, the growth, % of control at 10 µM (NCI-H322M) was 41.3%, the growth, % of control at 10 µM (MCF7) was 77.8% and the growth, % of control at 10 µM (SK-OV-3) was 81.9%. The growth, % of control at 10 µM (A549) was 54.1%, the growth, % of control at 10 µM (MDA-MB-435) was 23.3% and the growth, % of control at 10 µM (DU-145) was 75.2%. For the same compound, the growth, % of control at 10 µM (HL-60(TB)) was 258%, the growth, % of control at 10 µM (SN12C) was 86.2% and the inhibition at 10 µM (cells [4]) was 65%. The growth, % of control at 10 µM (SF-268) was 71.9%, the growth, % of control at 10 µM (OVCAR-8) was 45.1% and the growth, % of control at 10 µM (SF-539) was 86.4%. It also gave a growth, % of control at 10 µM (CAKI-1) of 63.9%, a growth, % of control at 10 µM [5] of 211% and a growth, % of control at 10 µM (HCT-15) of 117%. The inhibition at 10 µM (cells [6]) was 53%, the growth, % of control at 10 µM (SNB-19) was 101% and the growth, % of control at 10 µM (786-0) was 39.9%. It also gave a growth, % of control at 10 µM (NCI-H460) of 62.5%, a growth, % of control at 10 µM (ACHN) of 82.5% and a growth, % of control at 10 µM [7] of 55.6%. For the same compound, the growth, % of control at 10 µM (UACC-62) was 61.2% and the growth, % of control at 10 µM (MOLT-4) was 83%.
